One assay concerns HepG2. In words: Cytotoxicity against human HepG2 cells after 3 days by MTT assay. The format is functional, cell-based. To be noted: for IC50: HepG2, 72 h. The procedure, abridged: (§1)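 Freshly trypsinized cells were seeded at 5000-10 000 per well, and compounds were added from DMSO stocks. After 3 days of culture, attached cells were given MTT (0.5 mg/mL, 1 h) and then solubilized in DMSO. Absorbance was read at 550 nm. IC50 is the concentration that cut cell growth by 50%. Values are the mean of two to three separate experiments, each in triplicate.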
Background: Formazan colour is commonly taken as a measure of viable cells.

Assay [1] is described as follows: (§2) Cytotoxicity against human Hep3B cells after 3 days by MTT assay. The format is functional, cell-based, Hep 3B2. To be noted: 72 h. The procedure, abridged:
as §1

A further assay concerns A549. In words: Cytotoxicity against human A549 cells after 3 days by MTT assay. The format is functional, cell-based. To be noted: for IC50: A549, 72 h. The method in brief: as §1
A further assay deals with MDA-MB-231. Kind of assay: Cytotoxicity against human MDA-MB-231 cells after 3 days by MTT assay. The format is functional, cell-based. Particulars: for IC50: MDA-MB-231, 72 h. The procedure, abridged:
as §1

The next assay relates to MCF7. Kind of assay: Cytotoxicity against human MCF7 cells after 3 days by MTT assay. In kind it is functional, cell-based. Particulars: for IC50: MCF7, 72 h. The procedure, abridged: as §1
Assay [2] deals with Platelet. In words: Inhibition of collagen-induced human platelet aggregation by light transmission aggregometer. The format is functional, cell-based. The procedure, abridged:
(§3)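 Human platelet suspension was preincubated with DMSO or compound at 37 °C for 3 min, stirring at 1200 rpm, before the activator was added. Aggregation was followed turbidimetrically in a light-transmission aggregometer.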

Assay [3] has as its system Platelet. In words: Inhibition of thrombin-induced human platelet aggregation by light transmission aggregometer. In kind it is functional, cell-based. The procedure, abridged: as §3
A further assay deals with Hep 3B2. Described as §2. The format is functional, cell-based. The method in brief:
as §1

The source made the active and inactive calls. No cut-off for these calls is given here.

The term IC50 denotes the concentration that inhibits the measured activity by half. A higher IC50 goes with weaker potency in that assay.

For `C=C1C(=O)O[C@H]2/C=C(\C)C[C@@H]3C=C(C/C=C/[C@@](C)(O)CC[C@H]12)C(=O)O3`, the IC50 in the assay with HepG2 is 10 µM; in assay [1], greater than 10 µM; in the assay with A549, 9.9 µM; in the assay on MDA-MB-231 it was greater than 10 µM; in the assay with MCF7 it was greater than 10 µM; with Platelet [2] it was greater than 100 µM. This compound had an IC50 in the assay on Platelet [3] of 20 µM.
For the compound `C=C1C(=O)O[C@H]2/C=C(\C)C[C@@H]3C=C(CC[C@H]4O[C@@]4(C)CC[C@H]12)C(=O)O3`, the IC50 in the assay with HepG2 was 10 µM; in assay [1] it was 9.3 µM; with A549, 8.8 µM; in the assay with MDA-MB-231, greater than 10 µM; in the assay on MCF7, greater than 10 µM; in the assay with Platelet [2] it was greater than 100 µM. Also, the IC50 with Platelet [3] was 4.8 µM.
`CC(=O)Oc1ccccc1C(=O)O` [ASPIRIN]: the IC50 in the assay with Platelet [2] is 153 µM; in the assay on Platelet [3], greater than 100 µM.
Turning to `C=C1C(=O)O[C@H]2/C=C(\C)C[C@@H]3C=C(CC[C@@H](OO)C(=C)CC[C@H]12)C(=O)O3`, the result in the assay with HepG2, in the assay with Hep 3B2, in the assay with A549, in the assay with MDA-MB-231, in the assay on MCF7 and in the assay on Platelet [2] was inactive. The outcome in the assay with Platelet [3] was inactive.
As for `C=C1CC[C@@H]2C(=C)C(=O)O[C@H]2/C=C(\C)C[C@@H]2C=C(CC[C@H]1O)C(=O)O2`, the result in the assay with HepG2, in the assay on Hep 3B2, with A549, with MDA-MB-231 and in the assay with MCF7 was inactive. The IC50 was 41.9 µM with Platelet [2] and greater than 100 µM with Platelet [3].
`COc1cccc2c1C(=O)c1c(O)c3c(c(O)c1C2=O)C[C@@](O)(C(=O)CO)C[C@@H]3O[C@H]1C[C@H](N)[C@H](O)[C@H](C)O1` [DOXORUBICIN]: the IC50 in the assay on HepG2 stood at 0.82 µM; in assay [1], 0.48 µM; in the assay on A549, 0.4 µM; in the assay with MDA-MB-231, 0.07 µM.
On to `C=C1C(=O)O[C@H]2/C=C(\C)C[C@@H]3C=C(CC/C=C(\C)CC[C@H]12)C(=O)O3`, for which the IC50 with HepG2 was 10 µM; in assay [1], 7.4 µM; in the assay with A549, 9.6 µM; with MDA-MB-231 it was 9.5 µM; in the assay on MCF7 it was 9.5 µM; in the assay on Platelet [2], 19.7 µM. The compound also registered an IC50 with Platelet [3] greater than 100 µM.
Regarding `C=C1CC[C@H]2C(=C)C(=O)O[C@@H]2/C=C(\C)C[C@H]2C=C(CCC1=O)C(=O)O2`, the IC50 is 10 µM in the assay on HepG2; greater than 10 µM in assay [1]; greater than 10 µM in the assay with A549; 9.8 µM with MDA-MB-231; greater than 10 µM with MCF7. Also, the outcome with Platelet [2] and in the assay on Platelet [3] was inactive.
On to `C=C1C(=O)O[C@H]2/C=C(\C)C[C@@H]3C=C(C/C=C/[C@@](C)(OO)CC[C@H]12)C(=O)O3`, for which the result in the assay on HepG2, in the assay on Hep 3B2, with A549, in the assay on MDA-MB-231 and in the assay on MCF7 was inactive. Besides, the IC50 in the assay on Platelet [2] is greater than 100 µM; in the assay on Platelet [3], 11.9 µM.

The record behind these values is ChEMBL document CHEMBL1157510, “Bioactive cembrane diterpenoids of Anisomeles indica” (J Nat Prod, 2008).
